Test [1] can be described thus: S. cerevisiae growth inhibition in permissive medium (OD615), pilot counter-assay for S. cerevisiae lifespan shortening project, permissive growth control (AID 705;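 active means growth inhibition above 25% in both replicates, a cutoff set 3 SD above the mean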). The note with it: OD615, 24 h, at 10 µM, active compounds read high. An outline of the steps: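 System: engineered DeaD yeast; Medium: permissive raffinose/galactose medium; Compound dosing: 10 µM single dose, 0.25% DMSO; Incubation: 4 h cell pre-growth, 24 h exposure at 30 °C; Technique: OD at 615 nm; Evaluation: growth inhibition from lowered OD615 after 24 h.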

The nature of test [2]: S. cerevisiae growth inhibition in restrictive medium, OD615, pilot screen, restrictive growth control, yeast lifespan reduction project (AID 706;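 active means growth inhibition above a set limit, 3 SD over mean compound inhibition, in both replicates, cut at about 43% in these data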;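 further: modified DeaD lifespan yeast strain shifted to restrictive glucose medium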). The note with it: OD615, 48 h, at 10 µM, active compounds read high. In a few lines: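 Material: modified S. cerevisiae; buffer or medium: CSMM-D glucose medium; doses: one concentration, 10 µM final, 0.25% DMSO; incubation: 48 h compound exposure at 30 °C; detection: optical density at 615 nm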

The nature of test [3]: doxorubicin toxicity protection in MRP-1 cells – H69AR cells, CellTiter-Glo, duplicate, MRP-1 activator project, pilot screen (AID 807).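 Further: compound pretreatment 18-22 h then 72 h combined with doxorubicin; 0% = doxorubicin alone and 100% = vehicle without doxorubicin.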 The conditions noted are these: H69AR viability with doxorubicin, CellTiter-Glo luminescence; at 10 µM; active compounds read high. (In general: Cellular ATP, detected with luciferase, serves as a proxy for viable cell number.)
Test [4] can be described thus: viability of HCT116 without oncogenic beta-catenin – human colon tumor cells, pilot screen (AID 823;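 active means cell viability at or below a set limit in both duplicate runs, the limit being the all-compound median minus 4 SD, cut at about 23% in these data, passing the limit was not always enough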;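 further: 0% = wells killed by 20 µM Hyamine and 100% = untreated DMSO cell wells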). The note with it: HCT116 beta-catenin knockout viability, CellTiter-Glo, 60 h; at 10 µM; active compounds read low.
Test [5] can be described thus: viability of PTEN-null HCT116 cells – cell-based, HCT116 clonal line, CellTiter-Glo, pilot screen (AID 824;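 active means viability at or below 27.92% in each of two runs, the all-compound median minus 4 SD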;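 further: 0% = 20 µM Hyamine control and 100% = vehicle cell control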). The note with it: HCT116 PTEN-deleted viability, 60 h, at 10 µM, active compounds read low.
A short description of test [6]: RAM pathway blockade in budding yeast – dse1pr::URA3 reporter, 5-FOA selection, pilot screen (AID 869;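 active means inhibition over a set limit, the all-compound mean plus 3 SD, in both replicate runs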;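 further: 0% = DMSO wells with no growth and 100% = 10 µM 1-NA-PP1 with full growth; RAM network block rescues cells from 5-FOA so hits raise OD615 growth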). The note with it: S. cerevisiae dse1pr::URA3 5-FOA growth, OD615, 2 d; at 10 µM; active compounds read high; strain carries analog-sensitive mutant Cbk1 kinase.
Test [7] is described as follows: RAM signaling pathway blockade in yeast – S. cerevisiae, Pdr1DBD-CYC8 efflux-inhibited sensitized strain, primary screen (AID 1298;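 active means RAM network inhibition above 8.4% in each of two replicates, 3 SD over the compound average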;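 further: 0% = DMSO untreated cells without growth and 100% = 10 µM 1-NA-PP1 full growth; higher means more yeast growth rescued from 5-FOA killing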). The note with it: S. cerevisiae cbk1-as DSE1-URA3 strain, 5-FOA growth OD615, 2 d; at 50 µM; active compounds read high.

A number with no mark means an inactive call. Results filed as inconclusive are left out. Activity calls are given as the source filed them.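 How the source made its calls, unless noted: active means viability increase at or above a cutoff of the median across tested compounds plus 3 SD (cut at about 8.5% in these data, passing the limit was not always enough); inconclusive means some gains above the cutoff, reason not given; inactive means the rest.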

For orientation: viability means a read-out of living cells in per cent, often relative to untreated cells. Broadly, the inhibition is the change of the read-out against control, counted positive when it falls. As to `CC1CC(C)CN(c2nc3c(c(=O)[nH]c(=O)n3C)n2CCSc2nc3ccccc3o2)C1` (stereo unspecified), the growth inhibition in test [1] is -8.58%; in test [2], -7.3%. In addition, the viability increase in test [3] is -2.41%. In addition, the viability was 93.2% in test [4] and 93.6% in test [5]. Besides, in test [6], the inhibition is 0.335%. Besides, the RAM network inhibition in test [7] was -0.32%.

For the compound `CCCc1cc(=O)[nH]c(SCC(=O)N2CCN(S(=O)(=O)c3ccc(C)cc3)C2)n1`, the growth inhibition in test [1] is -4.67%; in test [2] it was -21.2%. For the same compound, the viability increase in test [3] is -1.75%. Also, the viability was 98.8% in test [4] and 85.6% in test [5]. Besides, in test [6], the inhibition was 2.64%. Besides, the RAM network inhibition in test [7] was 3.8%.

Take `CCOC(=O)N1CCN(CC(=O)Nc2cc3c(cc2C(C)=O)OCO3)CC1`: the growth inhibition is 2.37% in test [1] and 13% in test [2]. Moreover, the viability increase in test [3] was -3.17%. Besides, the viability in test [4] is 94.2%; in test [5] it was 98.9%. The inhibition in test [6] is 0.555%. In addition, the RAM network inhibition in test [7] was 2.4%.

Take `C=CCn1c2ccccc2c2nnc(SCN3C(=O)c4ccccc4C3=O)nc21`: the growth inhibition was 7.65% in test [1] and 48.4% (active) in test [2]. Also, the viability increase in test [3] is -4.7%. Moreover, the viability in test [4] is 100%; in test [5] it was 93.7%. Besides, the inhibition in test [6] was 3.45%. Besides, in test [7], the RAM network inhibition was 4.65%.

With `CSc1ccc(S(=O)(=O)Nc2ccc3c(c2)OCCO3)cc1`, the growth inhibition in test [1] is -3.2%; in test [2], -11%. Moreover, in test [3], the viability increase was -3.95%. The viability was 62.2% in test [4] and 71.9% in test [5]. Besides, the inhibition in test [6] is 1.67%. In test [7], the RAM network inhibition was -0.87%.

Turning to `COC(=O)c1cc(-c2ccc(Br)cc2)on1`, the growth inhibition in test [1] is 1.85%; in test [2] it was 1.59%. The viability increase in test [3] is -2.76%. The viability in test [4] was 102%; in test [5], 96.6%. In addition, the inhibition in test [6] is 0.09%. Further, the RAM network inhibition in test [7] was 1.79%.

Turning to `CCN1CCN(CCCNC(=O)Cn2cc3c(n2)CCCC3)CC1`, the growth inhibition in test [1] was -5.34%; in test [2], 0.355%. The viability increase in test [3] was -1.2%. The figures for the viability in test [4] and in test [5] were 108% and 97.2%, respectively. Also, in test [6], the inhibition was 0.945%. In addition, in test [7], the RAM network inhibition is 0.76%.

As for `O=C(Cn1cc2c(n1)CCCC2)NCc1cccs1`, the growth inhibition is -4.03% in test [1] and -3.48% in test [2]. The viability increase in test [3] was -0.37%. For the same compound, the viability in test [4] was 105%; in test [5], 93%. Besides, the inhibition in test [6] was 1.2%. For the same compound, the RAM network inhibition in test [7] was 0.81%.

Take `Cc1nnc(SCC(=O)Nc2ccc3c(c2)COC3=O)n1-c1ccccc1`: the figures for the growth inhibition in test [1] and in test [2] were -9.99% and 0.555%, respectively. Also, the viability increase in test [3] was -0.13%. Besides, the viability was 98.8% in test [4] and 92.8% in test [5]. The inhibition in test [6] is 3.27%. The RAM network inhibition in test [7] was 1.16%.

Regarding `Cc1ccc(-n2c3c(cc(C(=O)NCc4ccco4)c2=O)C(=O)CC(C)(C)C3)cc1`, the growth inhibition in test [1] was -5.76%; in test [2] it was -4.77%. Also, the viability increase in test [3] is -5.37%. In addition, the viability in test [4] was 83%; in test [5], 85.6%. For the same compound, in test [6], the inhibition is -0.235%. The RAM network inhibition in test [7] was 3.42%.

Consider `COc1ccc(-c2nc(CS(=O)CC(=O)NCc3ccco3)c(C)o2)cc1` (stereo unspecified), for which the growth inhibition in test [1] was -8.38%; in test [2], 17.3%. Moreover, the viability increase in test [3] was -4.45%. Besides, the viability is 92.5% in test [4] and 100% in test [5]. Moreover, the inhibition in test [6] was 1.88%. The RAM network inhibition in test [7] is 0.58%.

Consider `CCOc1ccc(-c2cc(CCCC(=O)NCc3ccco3)no2)cc1`, for which the results for the growth inhibition in test [1] and in test [2] were -2.19% and -4.02%, respectively. For the same compound, the viability increase in test [3] is -2.79%. Further, the viability is 86.5% in test [4] and 88% in test [5]. The inhibition in test [6] was 0.22%. Further, in test [7], the RAM network inhibition was 1.77%.

As for `Cc1cccc(NC(=O)CCNS(=O)(=O)c2cccc3nsnc23)c1`, the growth inhibition in test [1] is -7.62%; in test [2], -12.6%. Also, the viability increase in test [3] is -2.32%. The viability was 94.5% in test [4] and 90.7% in test [5]. For the same compound, in test [6], the inhibition was 1.34%. Also, the RAM network inhibition in test [7] was 1.66%.

Consider `CCN(CC)c1ccc(NC(=O)CSc2nc(C)cc(=O)[nH]2)cc1`, for which the growth inhibition is -5.01% in test [1] and 1.71% in test [2]. Also, the viability increase in test [3] is -0.69%. Moreover, the viability is 95.7% in test [4] and 95.4% in test [5]. In addition, the inhibition in test [6] was 0.125%. For the same compound, the RAM network inhibition in test [7] is 5.74%.

Consider `Nc1c(Br)cc(Br)c(N2CCCC2=O)c1Br`, for which the figures for the growth inhibition in test [1] and in test [2] were -6.31% and -7.93%, respectively. For the same compound, in test [3], the viability increase was -2.68%. Further, the viability in test [4] is 92.6%; in test [5], 92.7%. In addition, the inhibition in test [6] was 1.68%. Moreover, in test [7], the RAM network inhibition was 0.63%.

As for `CCOCCCNC(=O)c1cc2c(-c3ccc(Cl)cc3)nn(C)c2s1`, the growth inhibition in test [1] is 7.49%; in test [2], 11%. Further, in test [3], the viability increase is -6.53%. Further, the viability is 62.2% in test [4] and 56.8% in test [5]. In test [6], the inhibition is 2.62%. In addition, the RAM network inhibition in test [7] is 1.34%.

As for `O=C(CS(=O)(=O)c1cn(Cc2ccccc2Cl)c2ccccc12)N1CCOCC1`, the growth inhibition in test [1] is -3.44%; in test [2], 2.78%. The viability increase in test [3] is -4.39%. In addition, the values for the viability in test [4] and in test [5] were 79% and 76%, respectively. Further, in test [6], the inhibition was 3.23%. Further, the RAM network inhibition in test [7] was 5.08%.

As to `O=C(CSc1nnc(Cn2c(=O)sc3ccccc32)n1-c1ccccc1)N1CCCCCC1`, the growth inhibition is -11.3% in test [1] and -4.95% in test [2]. For the same compound, the viability increase in test [3] was -2.95%. The viability in test [4] is 91.7%; in test [5], 81.7%. Further, in test [6], the inhibition was 2.22%. In addition, the RAM network inhibition in test [7] was 6.65%.

For the origin of these results see PubChem BioAssay.
